# Shown are actives, neighbours in structure and some others; about 1.2% of the full set was active somewhere.
# GC-A act – GC-A (human) enzyme activation. HEK293 GC-A cells, cGMP TR-FRET, EC30 ANP; 0% at EC30 ANP, 100% saturating ANP. activation, % at 10 µM. 370,000 tested, 0.14% active; in the data active = activation above about 40%
# Target sequence (P16066 whole entry, looked up): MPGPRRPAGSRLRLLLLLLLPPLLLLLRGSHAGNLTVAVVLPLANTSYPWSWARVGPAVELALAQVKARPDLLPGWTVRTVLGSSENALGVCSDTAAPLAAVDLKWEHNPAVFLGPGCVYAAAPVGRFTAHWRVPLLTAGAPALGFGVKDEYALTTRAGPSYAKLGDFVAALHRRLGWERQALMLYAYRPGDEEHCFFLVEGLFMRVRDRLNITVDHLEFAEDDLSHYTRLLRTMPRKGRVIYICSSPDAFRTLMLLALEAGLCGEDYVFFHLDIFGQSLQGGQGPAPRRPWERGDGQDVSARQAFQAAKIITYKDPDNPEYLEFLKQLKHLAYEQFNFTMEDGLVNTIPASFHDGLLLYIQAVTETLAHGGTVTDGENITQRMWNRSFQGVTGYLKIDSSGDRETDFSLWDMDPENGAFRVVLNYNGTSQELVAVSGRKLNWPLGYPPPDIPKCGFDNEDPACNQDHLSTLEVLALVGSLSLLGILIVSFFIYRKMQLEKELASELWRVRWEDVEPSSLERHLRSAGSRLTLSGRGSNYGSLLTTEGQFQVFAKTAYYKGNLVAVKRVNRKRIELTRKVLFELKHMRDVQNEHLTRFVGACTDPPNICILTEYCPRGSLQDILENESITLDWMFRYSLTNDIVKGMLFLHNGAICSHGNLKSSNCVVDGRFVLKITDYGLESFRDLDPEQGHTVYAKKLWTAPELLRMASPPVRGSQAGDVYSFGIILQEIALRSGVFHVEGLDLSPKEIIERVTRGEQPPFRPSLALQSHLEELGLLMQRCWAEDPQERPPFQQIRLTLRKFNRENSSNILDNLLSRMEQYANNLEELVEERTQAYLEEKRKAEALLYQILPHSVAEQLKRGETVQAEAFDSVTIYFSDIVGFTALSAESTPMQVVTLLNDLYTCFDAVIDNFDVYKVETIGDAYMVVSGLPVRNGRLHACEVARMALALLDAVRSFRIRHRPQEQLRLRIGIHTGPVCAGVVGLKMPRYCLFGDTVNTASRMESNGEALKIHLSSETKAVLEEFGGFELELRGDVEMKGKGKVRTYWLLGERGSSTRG
# GC-B act – GC-B (human) receptor activation; 370,000 tested, 0.11% active; activation, % at 10 µM; AID 1920062; P20594; HEK293-GC-B cells, CNP EC30, cGMP TR-FRET; 0% at EC30 CNP, 100% saturating CNP;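 active = activation at 10 µM reaching about 35% in either raw or pattern-adjusted values, limit read from the data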
# ARFGAP1 inhibitor – rat ARFGAP1 inhibition. inhibition, % at 16.5 µM. Arfgap1-stimulated ARF1 GTP hydrolysis, GDP FP detection. 360,000 tested, 0.26% active;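 active = inhibition above a per-plate limit, mean inhibition of low control wells plus 3 SD, cut at about 25% in these data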;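 also: 0% = DMSO wells with enzyme and 100% = wells lacking Arfgap1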
#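 Material: rat Arfgap1 GAP domain (His6, aa 1-136), purified enzyme. Also added: human ARF1(Δ1-17)-GTP substrate. Compound dosing: 16.5 µM single point, 1.26% DMSO. Timing: enzyme reaction 120 min at 25 °C after 20 min preincubation. Signal: GDP detection by fluorescence polarization. Read-out basis: percent inhibition of GAP-stimulated GDP formation, scaled between DMSO and no-Arfgap1 medians.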
# core dimer inh – blocks dimerization of HCV core protein. 300,000 tested, 0.33% active. inhibition, % at 5 µM. AID 1899. TR-FRET GST/Flag-core106 dimerization, 1536-well;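 active = inhibition above the mean of all tested compounds plus 3 SD, set per screening campaign, cut at about 45% in these data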
#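 Assay system – GST-tagged and Flag-tagged HCV core protein residues 1-106 · Quantity – core106 proteins, GST 13.5 nM and Flag 17 nM · Benchmarks – unlabelled core106 and no-GST-core106 wells · Read-out basis – percent inhibition of core106 dimerization signal · Detection – time-resolved FRET, ex 340 nm, em 617 and 671 nm · Schedule – 4 h at 22.5 °C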
# Fh CTSL1 inh – counter-screen for PFM18AAP inhibitors: inhibitors of F. hepatica cathepsin L1 | recombinant F. hepatica cathepsin L1, Z-Leu-Arg-MCA fluorescence | inhibition, % at 5.96 µM | 300,000 tested, 0.49% active;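 active = inhibition above the mean of all tested compounds plus 3 SD, set per screening campaign, cut at about 17% in these data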;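 also: 0% = plate median of test compound wells and 100% = 1 µM Z-Phe-Ala-diazomethylketone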
# ASAP1 inh – ASAP1 ArfGAP inhibition; Q9ULH1; ASAP1-stimulated ARF1 GTP hydrolysis, GDP FP detection; inhibition, % at 16.5 µM; 360,000 tested, 0.19% active; AID 624377; in the data active = inhibition above about 25%;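 also: 0% = vehicle with enzyme and substrate and 100% = no enzyme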
# * hit, by the source's call; / = not tested or not shown.
SMILES,GC-A act,GC-B act,ARFGAP1 inhibitor,core dimer inh,Fh CTSL1 inh,ASAP1 inh
CCC(C)c1ccc(NC(=O)COC(=O)CCNS(=O)(=O)c2cccs2)cc1 (stereo not given),2,1,4,/,/,-14
CS(=O)(=O)NCCSCc1ccccc1,4,-7,7,-13,19*,-8
COc1ccccc1NC(=S)N/N=C1\CC(C)(C)Oc2ccc(O)cc21,42*,1,9,2,0,2
O=C(c1ccc2nc(-c3ccco3)c(-c3ccco3)nc2c1)N1CCN(c2ncccn2)CC1,-4,-5,-4,62*,8,-1
COc1ccc(-c2n[nH]c(C)c2-c2ccc(Cl)cc2)c(O)c1,7,1,9,-6,8,12
CS(=O)(=O)c1ccccc1C(=O)NC1CCCc2ccccc21 (stereo not given),-2,-4,-5,0,21*,-1
Cc1ccc(C2C(C#N)=C(N)SC(N)=C2C#N)o1,/,/,/,46*,0,/
O=C(COC(=O)/C=C/c1ccc(Br)o1)Nc1ccc2[nH]c(=O)[nH]c2c1,3,-2,4,90*,-1,-12
COc1cc(N)c2ncccc2c1SC,-2,-1,-6,/,/,-13
CCCc1c(C(=O)N/N=C/C(C)=C/c2ccccc2)nnn1-c1nonc1N,3,2,2,-5,9,8
Oc1oc(-c2cccc3ccccc23)nc1/C=N/c1nccs1,3,-3,19,8,22*,1
CCOC(=O)COc1nc(N(C)C)nc(N(C)C)n1,3,6,15,0,-1,20
COC(=O)c1cc(-c2ccc(Br)cc2)on1,59*,8,-3,1,2,-4
CSc1sc(C(=O)NCC2CC2)cc1S(=O)(=O)C(C)C,0,0,6,-3,2,-8
COC(=O)C1=C(C)N(C)C(C)=C(C(=O)OC)C1c1ccc(C(=O)OC)cc1,-12,-2,7,7,0,11
CCN1CCCC1CNC(=O)c1ccc2c(c1)N(Cc1cccc(Cl)c1)C(=O)c1ccccc1S2(=O)=O (stereo not given),-5,-4,-1,-2,2,-2
COc1ccc(Nc2ncnc3c2cnn3-c2ccccc2)cc1OC,17,-2,-6,-6,0,7
CCOC(=O)COn1c(=O)c(-c2ccc(Cl)cc2)[n+]([O-])c2ccccc21,2,-2,-10,/,/,17
O=C(CCl)Nc1c2c(nn1-c1ccccc1)CSC2,5,4,-8,13,80*,7
O=C(CN1C(=O)/C(=C/c2cccc(Br)c2)SC1=S)NC1=NCCS1,1,4,2,50*,3,12
CCn1nc(-c2ccccc2)c2nc3ccccc3nc21,0,-1,5,2,-1,-8
O=C(N/N=C/c1ccc(O)cc1)c1cc(-c2ccc3c(c2)OCO3)n[nH]1,10,17,26*,4,-3,25
O=C(NCCN1CCOCC1)c1ccc2c(c1)N(Cc1ccccc1F)C(=O)c1ccccc1S2(=O)=O,-4,-1,9,-17,18*,-9
CCn1c2ccccc2c2cc(NC(=O)Cc3ccc(S(=O)(=O)N4CCOCC4)s3)ccc21,-10,-3,3,60*,1,-3
CCCCNC(=O)c1ccc2nc(-c3ccco3)c(-c3ccco3)nc2c1,-13,-11,-11,50*,10,7
SMILES,GC-A act,GC-B act,ARFGAP1 inhibitor,core dimer inh,Fh CTSL1 inh,ASAP1 inh
Cc1ccc(C)c(CN2C(=O)CSc3ccc(C(=O)NCCN4CCOCC4)cc32)c1,-1,2,-21,-14,10,-6
Cc1nnc(NC(=O)COc2ccc3c(C)cc(=O)oc3c2)s1,0,1,8,79*,-2,-8
O=C(NCCCO)c1ccc2nc(-c3ccco3)c(-c3ccco3)nc2c1,0,1,4,/,/,5
Cc1ccc(Cn2c(=N)c(C(=O)NCC3CCCO3)cc3c(=O)n4cccc(C)c4nc32)cc1 (stereo not given),40*,37*,9,16,3,-11
Cc1cc(C)c2oc(C(=O)Nc3ccc(S(=O)(=O)Nc4nccs4)cc3)cc(=O)c2c1,-4,-1,-10,7,1,-1
CN(C)CCN(Cc1ccccc1)C(=O)c1[nH]c(C(F)(F)F)nc1-c1ccccc1,0,5,-8,/,/,-3
Cc1ccccc1-n1nc2c(c1NC(=O)c1cc3ccccc3oc1=O)CS(=O)C2 (stereo not given),/,/,/,7,4,/
O=C1CCC/C(=N/NC(=O)c2cc(NS(=O)(=O)c3cccs3)cc(NS(=O)(=O)c3cccs3)c2)C1,0,-1,-3,1,-9,10
COC(=O)c1cc(OC)cc(O)c1C(=O)c1c(O)cc(C)cc1O,1,10,-18,-2,52*,4
CC(/C=C/C1(O)C(C)CC(O)CC1(C)C)OC1OC(CO)C(O)C(O)C1O (stereo not given),3,-2,10,-4,55*,5
O=C(c1ccccc1)N(c1ccccc1)C1C=CS(=O)(=O)C1 (stereo not given),4,0,4,3,0,11
CCCNC(=O)C1(C)CCN(Cc2ccc(C)c3ccccc23)C1 (stereo not given),-6,5,0,/,/,-6
Cc1ccc(C2CC(c3cccs3)=NN2C(=O)CSc2nc(=O)n3ccc(C)cc3n2)cc1 (stereo not given),2,3,0,61*,11,-10
COc1cc2oc(-c3ccc(O)cc3)cc(=O)c2c(OC)c1O,5,1,17,/,/,20
OCCNC(=S)Nc1ccc2nsnc2c1,2,-2,2,-6,112*,-6
N#Cc1nc(N2CCCC2)nc(N2CCCC2)n1,4,-3,-7,3,56*,8
Cc1ccc(/C=C2/SC(=S)N(CC(=O)Nc3ncc(Cc4ccc(C)cc4)s3)C2=O)cc1,1,7,-6,70*,2,8
O=C(COC(=O)c1cccc(S(=O)(=O)N2CCN(c3ccccc3)CC2)c1)NCc1ccco1,-5,1,16,82*,1,-1
CC(C)C[C@H](NC(=O)c1ccco1)C(=O)N1CCC[C@H]1C(=O)NCc1ccccc1,0,10,7,/,/,-6
CN(Cc1ccccc1)C(=O)CSc1cc(=O)n(C)c2ccccc12,0,3,4,5,5,12
CC(=O)N/C(=C/c1ccc2c(c1)OCO2)C(=O)NC(Cc1ccccc1)C(=O)O (stereo not given),2,2,0,-5,3,9

# Bioassay records: PubChem BioAssay, several laboratories
